Reference: ChEMBL document CHEMBL1132342, “Novel hypotensive agents from Verbesina caracasana. 6. Synthesis and pharmacology of caracasandiamide” (1999)
Several values for one entry are separate records, joined by “and”; a condition that tells them apart may be missing. Equal entries are not always repeated.

Columns and labels:
[1] = test system: Rattus norvegicus; experiment: Change in heart rate after iv administration of 50 ug/Kg in anesthetized rats; format: functional
Summary of the method: (§1)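 Male Wistar rats (299 ± 3 g) were anesthetized with ethylurethane ip, tracheally cannulated and breathing spontaneously, at 37 °C, and stabilized for 60 min. Doses of 50-3200 µg/kg (ratio 2.0) in saline were injected by femoral vein, 50 µL each. Recordings: femoral arterial BP, electromagnetic abdominal-aortic flow, SV from integrated pulsatile flow, polygraphic RF. Peak changes, mean ± SE, n = 12 (n = 7 at 3200).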

[2] = test system: Rattus norvegicus; experiment: Change in systolic blood pressure after iv administration of 100 ug/Kg in anesthetized rats; format: functional, Artery; summary of the method: as §1
[3] = test system: Rattus norvegicus; experiment: Maximum rate of rise of the left ventricular isovolumetric pressure was measured after iv administration of 100 ug/Kg in anesthetized rats; format: functional, Heart left ventricle
Summary of the method: (§2)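 Urethane-anesthetized (10% w/v, […] ip in saline) adult male Wistar rats, trachea cannulated, breathing spontaneously, 37 °C. Femoral artery catheter for blood pressure, femoral vein for dosing. Sequential iv doses 50–3200 µg/kg (ratio 2.0) in saline, each given after parameters returned to baseline. Peak changes recorded; means ± SE, n = 12 (n = 7 at 3200 µg/kg).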

[4] = test system: Rattus norvegicus; experiment: Change in mean aortic flow after iv administration of 1600 ug/Kg in anesthetized rats; format: functional; summary of the method: as §1
[5] = test system: Rattus norvegicus; experiment: Change in diastolic blood pressure after iv administration of 800 ug/Kg compound (treatment with reserpine(5 mg/kg/day for 2 days, ip)in anesthetized rats; format: functional, Artery
Summary of the method: (§3)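 In anesthetized male Wistar rats, responses to iv compound (200–1600 µg/kg, ratio 2.0) were measured alone and under three pretreatments: continuous iv papaverine infusion (1 mg/kg/min), ip reserpine (5 mg/kg/day for 2 days), or iv hexamethonium (5 mg/kg). Peak changes are given as mean ± SE, n = 6 per group; p < 0.05 versus control.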

[6] = test system: Rattus norvegicus; experiment: Change in diastolic blood pressure after iv administration of 400 ug/Kg compound (treatment with hexamethonium (5 mg/Kg, iv)in anesthetized rats; format: functional, Artery; summary of the method: as §3
[7] = test system: Rattus norvegicus; experiment: Maximum rate of rise of the left ventricular isovolumetric pressure was measured after iv administration of 1600 ug/Kg in anesthetized rats; format: functional, Heart left ventricle; summary of the method: as §2
[8] = test system: Rattus norvegicus; experiment: Change in systolic blood pressure after iv administration of 800 ug/Kg compound (treatment with reserpine(5 mg/kg/day for 2 days, ip)in anesthetized rats; format: functional, Artery
Summary of the method: (§4)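 Anesthetized rats, n = 6 per group, received iv doses of 200–1600 µg/kg (ratio 2.0) either alone (control) or under pretreatment: continuous iv papaverine infusion 1 mg/kg/min, reserpine 5 mg/kg/day ip for 2 days, or hexamethonium 5 mg/kg iv. Peak changes in BP, heart rate and dP/dt recorded; means ± SE, p < 0.05 versus control.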

[9] = test system: Rattus norvegicus; experiment: Change in stroke volume after iv administration of 200 ug/Kg in anesthetized rats; format: functional; summary of the method: as §1
[10] = test system: Rattus norvegicus; experiment: Change in diastolic blood pressure after iv administration of 400 ug/Kg in the presence of isoprenaline (agonist) in anesthetized rats; format: functional, Artery
Summary of the method: (§5)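 Urethane-anesthetized male Wistar rats (16 rats, two equal groups) received 400 or 1600 µg/kg compound iv. Cardiovascular responses to iv agonist boluses (noradrenaline 1 µg/kg, acetylcholine 2.50 µg/kg, adrenaline, isoprenaline) were measured before and after compound dosing. Peak responses are given as mean ± SE; p < 0.05 versus control mean.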

[11] = test system: Rattus norvegicus; experiment: Change in systolic blood pressure after iv administration of 200 ug/Kg in anesthetized rats; format: functional, Artery; summary of the method: as §1
[12] = test system: Rattus norvegicus; experiment: Change in heart rate after iv administration of 3200 ug/Kg in anesthetized rats; format: functional
Summary of the method: (§6)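 Adult male Wistar rats under ip ethylurethane (10% w/v in saline, 1 mL/kg) with tracheal cannula and spontaneous breathing, kept at 37 °C. Arterial BP was recorded by femoral artery catheter; compound in saline (50 µL) was given via femoral vein at 50–3200 µg/kg, ratio 2.0. Peak change is given as mean ± SE, n = 12 (n = 7 at 3200 µg/kg).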

[13] = test system: Rattus norvegicus; experiment: Change in diastolic blood pressure after iv administration of 1600 ug/Kg compound (treatment with reserpine(5 mg/kg/day for 2 days, ip)in anesthetized rats; format: functional, Artery; summary of the method: as §3
[14] = test system: Rattus norvegicus; experiment: Maximum rate of rise of the left ventricular isovolumetric pressure after iv administration of 1600 ug/Kg compound (treatment with reserpine(5 mg/kg/day for 2 days, ip)in anesthetized rats; format: functional, Heart left ventricle; summary of the method: as §4
[15] = test system: Rattus norvegicus; experiment: Change in mean aortic flow after iv administration of 800 ug/Kg in anesthetized rats; format: functional; summary of the method: as §1
[16] = test system: Rattus norvegicus; experiment: Change in heart rate after iv administration of 400 ug/Kg in the presence of adrenaline (agonist) in anesthetized rats; format: functional; summary of the method: as §5
[17] = test system: Rattus norvegicus; experiment: Change in systolic blood pressure after iv administration of 50 ug/Kg in anesthetized rats; format: functional, Artery; summary of the method: as §2
[18] = test system: Rattus norvegicus; experiment: Maximum rate of rise of the left ventricular isovolumetric pressure was measured after iv administration of 4.12 uM/kg in anesthetized rats; ratio given for dP/dt; format: functional, Heart left ventricle
[19] = test system: Rattus norvegicus; experiment: Change in heart rate after iv administration of 200 ug/Kg in anesthetized rats; format: functional; summary of the method: as §6
[20] = test system: Rattus norvegicus; experiment: Change in heart rate after iv administration of 400 ug/Kg in the presence of noradrenaline (agonist) in anesthetized rats; format: functional
[21] = test system: Rattus norvegicus; experiment: Change in respiratory frequency after iv administration of 400 ug/Kg in anesthetized rats; format: functional; summary of the method: as §1
[22] = test system: Rattus norvegicus; experiment: Change in systolic blood pressure after iv administration of 1600 ug/Kg in the presence of noradrenaline (agonist) in anesthetized rats; format: functional, Artery
[23] = test system: Rattus norvegicus; experiment: Change in respiratory frequency after iv administration of 1600 ug/Kg in anesthetized rats; format: functional; summary of the method: as §1
[24] = test system: Rattus norvegicus; experiment: Maximum rate of rise of the left ventricular isovolumetric pressure was measured after iv administration of 400 ug/Kg in the presence of isoprenaline (agonist) in anesthetized rats; format: functional, Heart left ventricle
Summary of the method: (§7)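 Anesthetized male Wistar rats, two groups of 8, received 400 or 1600 µg/kg iv. Before and after this dose, iv agonist challenges were given: noradrenaline 1 µg/kg, adrenaline, acetylcholine 2.50 µg/kg, or isoprenaline. Systolic/diastolic BP, heart rate and dP/dt responses were recorded before (control) and after dosing; significance was set at p < 0.05 versus control.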

[25] = test system: Rattus norvegicus; experiment: Change in systolic blood pressure after iv administration of 400 ug/Kg in the presence of adrenaline (agonist) in anesthetized rats; format: functional, Artery; summary of the method: as §7
[26] = test system: Rattus norvegicus; experiment: Change in diastolic blood pressure after iv administration of 800 ug/Kg compound (treatment with hexamethonium (5 mg/Kg, iv)in anesthetized rats; format: functional, Artery; summary of the method: as §3
[27] = test system: Rattus norvegicus; experiment: Change in systolic blood pressure after iv administration of 1600 ug/Kg in the presence of adrenaline (agonist) in anesthetized rats; format: functional, Artery
[28] = test system: Rattus norvegicus; experiment: Change in heart rate after iv administration of 4.12 uM/kg in anesthetized rats; format: functional

`COc1ccc(C2C(c3ccc(OC)c(OC)c3)[C@H](C(=O)NCCCC/N=C(\N)NCC=C(C)C)[C@@H]2C(=O)NCCCC/N=C(\N)NCC=C(C)C)cc1OC` (some centres undefined) [CARACASANDIAMIDE] was tested, and the “Change in heart rate” value [1] was -3%, the Heart rate [1] was -9 beats min-1 and the BP [2] was 12 mmHg. For the same compound, the “Change in BP” value [2] was 12%, the “Change in dP/dt” value [3] was 18% and the dP/dt [3] was 1129 mmHg s-1. For the same compound, the “Change in mean aortic flow” value [4] was -49%, the Mean aortic flow [4] was -36 mL/min and the BP [5] was -12 mmHg. The BP [6] was -45 mmHg, the “Change in dP/dt” value [7] was 60% and the dP/dt [7] was 3676 mmHg s-1. The BP [8] was -11 mmHg, the “Change in stroke volume” value [9] was 11% and the Stroke volume [9] was 23 µL. For the same compound, the BP [10] was -49 mmHg, the BP [11] was -14 mmHg and the “Change in BP” value [11] was -13%. The “Change in heart rate” value [12] was -11%, the Heart rate [12] was -41 beats min-1 and the BP [13] was -15 mmHg. For the same compound, the dP/dt [14] was 1238 mmHg s-1, the “Change in mean aortic flow” value [15] was -34% and the Mean aortic flow [15] was -25 mL/min. The Heart rate [16] was 24 beats min-1, the BP [17] was 17 mmHg and the “Change in BP” value [17] was 16%. For the same compound, the dP/dt [18] was 3990 mmHg s-1, the “Change in heart rate” value [19] was -4% and the Heart rate [19] was -13 beats min-1. The Heart rate [20] was 23 beats min-1, the “Change in respiratory frequency” value [21] was -3 beats min-1 and -3% and the BP [22] was 24 mmHg. For the same compound, the “Change in respiratory frequency” value [23] was -61 beats min-1 and -64%, the dP/dt [24] was 13696 mmHg s-1 and the BP [25] was 21 mmHg. For the same compound, the BP [26] was -53 mmHg, the BP [27] was 14 mmHg and the Heart rate [28] was -35 beats min-1.
